Source: ChEMBL document CHEMBL5247671, “Design and Synthesis of Pyrazole-Based Macrocyclic Kinase Inhibitors Targeting BMPR2” (ACS Med Chem Lett, 2023)

Columns and labels:
[1] = target: T1, Glycogen synthase kinase-3 beta (Homo sapiens, UniProt P49841); experiment: Inhibition of recombinant GSK3B (unknown origin) at 10 uM by DSF assay relative to staurosporine
Outline: (§1)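 Differential scanning fluorimetry on an in-house panel of 90 recombinant kinases. Stabilization is read as the shift in melting temperature (ΔTm) relative to ligand-free protein. Staurosporine served as the positive control, and binding was also compared against its ΔTm.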
Target sequence in this assay (P49841 whole entry, looked up): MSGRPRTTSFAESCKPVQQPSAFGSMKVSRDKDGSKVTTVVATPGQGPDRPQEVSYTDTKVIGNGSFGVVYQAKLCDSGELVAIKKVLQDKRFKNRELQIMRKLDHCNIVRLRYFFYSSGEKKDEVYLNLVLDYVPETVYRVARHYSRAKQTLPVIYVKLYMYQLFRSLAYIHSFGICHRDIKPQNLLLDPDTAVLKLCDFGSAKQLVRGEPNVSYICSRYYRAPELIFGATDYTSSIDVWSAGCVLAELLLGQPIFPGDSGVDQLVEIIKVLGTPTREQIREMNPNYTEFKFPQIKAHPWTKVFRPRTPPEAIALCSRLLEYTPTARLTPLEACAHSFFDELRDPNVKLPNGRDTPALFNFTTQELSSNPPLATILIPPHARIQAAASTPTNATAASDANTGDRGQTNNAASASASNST

[2] = target: T2, MAP/microtubule affinity-regulating kinase 4 (Homo sapiens) (UniProt Q96L34); experiment: Inhibition of recombinant MARK4 (unknown origin) at 10 uM by DSF assay relative to staurosporine; outline: as §1
T2 sequence (whole entry): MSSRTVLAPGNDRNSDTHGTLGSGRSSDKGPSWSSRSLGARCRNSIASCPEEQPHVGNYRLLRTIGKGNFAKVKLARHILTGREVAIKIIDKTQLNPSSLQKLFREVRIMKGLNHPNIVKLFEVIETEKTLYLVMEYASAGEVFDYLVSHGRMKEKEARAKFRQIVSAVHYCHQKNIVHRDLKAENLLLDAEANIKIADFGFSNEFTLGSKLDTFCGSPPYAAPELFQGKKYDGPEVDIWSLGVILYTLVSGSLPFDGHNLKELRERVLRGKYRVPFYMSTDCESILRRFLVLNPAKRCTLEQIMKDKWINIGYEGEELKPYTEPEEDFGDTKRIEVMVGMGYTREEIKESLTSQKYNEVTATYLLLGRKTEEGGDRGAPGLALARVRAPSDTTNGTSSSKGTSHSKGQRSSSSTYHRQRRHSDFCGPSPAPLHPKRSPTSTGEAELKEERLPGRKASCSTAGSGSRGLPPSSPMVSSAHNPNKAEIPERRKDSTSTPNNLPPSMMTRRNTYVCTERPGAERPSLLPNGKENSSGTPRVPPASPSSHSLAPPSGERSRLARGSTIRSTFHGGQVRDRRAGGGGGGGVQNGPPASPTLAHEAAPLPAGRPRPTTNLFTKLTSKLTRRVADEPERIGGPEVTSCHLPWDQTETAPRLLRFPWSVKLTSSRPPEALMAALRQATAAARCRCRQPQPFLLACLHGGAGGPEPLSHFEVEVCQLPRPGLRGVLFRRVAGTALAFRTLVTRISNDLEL

[3] = target: T3, Tyrosine-protein kinase Mer (Homo sapiens) (UniProt Q12866); experiment: Binding affinity to recombinant MERTK (unknown origin) assessed as change in melting temperature at 10 uM by DSF assay; outline: as §1
T3 sequence (whole entry): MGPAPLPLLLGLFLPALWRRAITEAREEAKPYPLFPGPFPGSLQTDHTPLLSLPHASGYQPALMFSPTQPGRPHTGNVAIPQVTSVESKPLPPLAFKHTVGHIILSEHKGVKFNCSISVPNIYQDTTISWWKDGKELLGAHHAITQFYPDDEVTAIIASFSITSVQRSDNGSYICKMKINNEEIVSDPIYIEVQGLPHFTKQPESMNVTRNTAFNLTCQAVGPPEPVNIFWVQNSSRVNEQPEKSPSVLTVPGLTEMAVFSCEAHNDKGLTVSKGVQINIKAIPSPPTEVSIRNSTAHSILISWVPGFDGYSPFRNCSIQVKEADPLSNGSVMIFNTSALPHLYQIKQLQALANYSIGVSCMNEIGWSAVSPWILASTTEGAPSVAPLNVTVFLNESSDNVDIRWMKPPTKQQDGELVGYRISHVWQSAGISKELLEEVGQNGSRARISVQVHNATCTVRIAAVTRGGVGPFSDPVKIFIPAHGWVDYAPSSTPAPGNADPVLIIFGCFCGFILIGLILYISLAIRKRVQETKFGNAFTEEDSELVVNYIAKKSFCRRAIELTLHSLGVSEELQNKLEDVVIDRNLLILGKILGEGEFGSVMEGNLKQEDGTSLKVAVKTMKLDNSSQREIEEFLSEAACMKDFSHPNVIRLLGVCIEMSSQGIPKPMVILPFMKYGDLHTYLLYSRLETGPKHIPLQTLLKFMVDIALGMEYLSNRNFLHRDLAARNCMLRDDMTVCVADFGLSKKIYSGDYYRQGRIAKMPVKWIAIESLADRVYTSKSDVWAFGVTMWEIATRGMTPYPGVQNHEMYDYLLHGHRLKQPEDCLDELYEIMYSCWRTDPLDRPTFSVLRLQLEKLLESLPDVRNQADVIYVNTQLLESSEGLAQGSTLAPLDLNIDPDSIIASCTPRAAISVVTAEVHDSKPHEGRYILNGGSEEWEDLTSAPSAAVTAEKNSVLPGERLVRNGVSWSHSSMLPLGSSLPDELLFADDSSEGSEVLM

[4] = target: T1, Glycogen synthase kinase-3 beta; experiment: Binding affinity to recombinant GSK3B (unknown origin) assessed as change in melting temperature at 10 uM by DSF assay; outline: as §1
Target sequence in this assay (P49841 whole entry, looked up): as the sequence (P49841 whole entry, looked up) above

[5] = target: Vascular endothelial growth factor receptor 1 (Homo sapiens) (UniProt P17948); experiment: Inhibition of recombinant FLT1 (unknown origin) at 10 uM by DSF assay relative to staurosporine; outline: as §1
Sequence of Vascular endothelial growth factor receptor 1 (Homo sapiens) (P17948 whole entry, the tested form may be a part): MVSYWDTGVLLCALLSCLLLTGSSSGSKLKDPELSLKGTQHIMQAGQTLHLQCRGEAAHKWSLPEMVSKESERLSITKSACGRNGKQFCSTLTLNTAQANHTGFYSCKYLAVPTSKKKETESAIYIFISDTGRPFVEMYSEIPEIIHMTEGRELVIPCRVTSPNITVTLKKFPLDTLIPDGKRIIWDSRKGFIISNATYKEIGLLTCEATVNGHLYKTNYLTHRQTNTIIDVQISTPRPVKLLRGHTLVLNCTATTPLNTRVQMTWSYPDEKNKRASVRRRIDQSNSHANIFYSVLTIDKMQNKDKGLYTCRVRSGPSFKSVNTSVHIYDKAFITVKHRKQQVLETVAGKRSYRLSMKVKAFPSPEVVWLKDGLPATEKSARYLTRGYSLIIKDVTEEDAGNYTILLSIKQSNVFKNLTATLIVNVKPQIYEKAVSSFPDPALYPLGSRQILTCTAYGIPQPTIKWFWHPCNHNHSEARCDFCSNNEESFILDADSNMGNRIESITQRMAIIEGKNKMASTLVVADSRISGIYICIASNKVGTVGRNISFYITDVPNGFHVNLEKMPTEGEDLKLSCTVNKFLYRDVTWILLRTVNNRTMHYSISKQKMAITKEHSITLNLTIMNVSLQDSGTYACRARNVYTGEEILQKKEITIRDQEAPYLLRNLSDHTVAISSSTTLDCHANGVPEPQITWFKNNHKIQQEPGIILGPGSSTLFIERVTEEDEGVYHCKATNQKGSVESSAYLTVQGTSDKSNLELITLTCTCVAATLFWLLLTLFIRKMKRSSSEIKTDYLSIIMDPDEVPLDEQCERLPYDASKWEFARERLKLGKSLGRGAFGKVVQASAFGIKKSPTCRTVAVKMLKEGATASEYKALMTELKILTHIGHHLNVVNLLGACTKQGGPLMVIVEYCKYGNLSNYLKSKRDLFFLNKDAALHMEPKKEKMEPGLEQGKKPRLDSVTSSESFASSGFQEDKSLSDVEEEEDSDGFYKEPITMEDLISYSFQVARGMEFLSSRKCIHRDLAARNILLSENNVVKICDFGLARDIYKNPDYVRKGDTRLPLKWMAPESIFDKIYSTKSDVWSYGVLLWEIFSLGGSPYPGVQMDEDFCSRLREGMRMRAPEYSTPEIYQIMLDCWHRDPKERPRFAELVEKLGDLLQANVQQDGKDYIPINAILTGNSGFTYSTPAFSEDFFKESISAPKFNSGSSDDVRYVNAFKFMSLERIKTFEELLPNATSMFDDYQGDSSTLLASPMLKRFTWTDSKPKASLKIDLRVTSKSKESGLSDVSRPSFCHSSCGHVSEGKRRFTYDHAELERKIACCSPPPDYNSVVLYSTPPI

[6] = target: Glycogen synthase kinase-3 alpha (Homo sapiens, UniProt P49840); experiment: Inhibition of N-terminal NanoLuc-fused full length GSK3A (unknown origin) transfected in HEK293T cells incubated for 2 hrs in presence of tracer K8 by NanoBRET assay; assay type: cell-based
Sequence of Glycogen synthase kinase-3 alpha (P49840 whole entry, the tested form may be a part): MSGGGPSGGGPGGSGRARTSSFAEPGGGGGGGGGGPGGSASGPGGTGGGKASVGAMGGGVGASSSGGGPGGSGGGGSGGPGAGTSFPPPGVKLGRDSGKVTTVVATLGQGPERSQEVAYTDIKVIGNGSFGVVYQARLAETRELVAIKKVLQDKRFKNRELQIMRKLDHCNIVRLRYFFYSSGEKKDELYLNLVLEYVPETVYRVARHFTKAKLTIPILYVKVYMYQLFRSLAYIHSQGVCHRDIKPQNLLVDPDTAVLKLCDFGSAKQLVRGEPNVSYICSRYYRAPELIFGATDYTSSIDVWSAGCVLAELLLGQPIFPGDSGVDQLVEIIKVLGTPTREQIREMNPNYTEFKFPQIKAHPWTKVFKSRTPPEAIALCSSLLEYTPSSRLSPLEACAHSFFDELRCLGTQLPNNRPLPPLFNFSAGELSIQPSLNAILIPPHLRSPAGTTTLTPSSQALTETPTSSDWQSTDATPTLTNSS
Outline: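 Cellular target engagement by NanoBRET in intact cells expressing NanoLuc-fused GSK3A or GSK3B, with EC50 values derived from tracer displacement.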

[7] = target: Serine/threonine-protein kinase 24 (Homo sapiens) (UniProt Q9Y6E0); experiment: Binding affinity to recombinant MST3 (unknown origin) assessed as change in melting temperature at 10 uM by DSF assay; outline: as §1
Sequence of Serine/threonine-protein kinase 24 (Homo sapiens) (Q9Y6E0 whole entry, looked up): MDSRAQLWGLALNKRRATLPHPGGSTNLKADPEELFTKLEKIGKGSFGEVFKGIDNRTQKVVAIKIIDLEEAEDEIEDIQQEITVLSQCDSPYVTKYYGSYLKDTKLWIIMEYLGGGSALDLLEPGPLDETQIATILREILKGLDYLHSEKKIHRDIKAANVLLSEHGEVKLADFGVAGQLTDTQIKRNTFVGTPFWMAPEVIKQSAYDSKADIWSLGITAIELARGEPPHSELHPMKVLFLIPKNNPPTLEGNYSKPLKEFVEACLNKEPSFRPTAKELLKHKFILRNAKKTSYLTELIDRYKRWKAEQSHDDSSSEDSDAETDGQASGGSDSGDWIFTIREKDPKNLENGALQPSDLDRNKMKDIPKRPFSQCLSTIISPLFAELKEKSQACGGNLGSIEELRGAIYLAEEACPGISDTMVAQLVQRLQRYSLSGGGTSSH

[8] = target: T2, MAP/microtubule affinity-regulating kinase 4 (Homo sapiens); experiment: Binding affinity to recombinant MARK4 (unknown origin) assessed as change in melting temperature at 10 uM by DSF assay; outline: as §1
[9] = target: T1, Glycogen synthase kinase-3 beta; experiment: Inhibition of N-terminal NanoLuc-fused full length lysed GSK3B (unknown origin) transfected in HEK293T cells incubated for 2 hrs in presence of tracer K8 by NanoBRET assay; assay type: cell-based
Outline: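 GSK3B NanoBRET run in the lysed mode, with cells permeabilized by digitonin to bypass compound cell penetration. EC50 values were derived from tracer displacement.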
Target sequence in this assay (P49841 whole entry): as the sequence (P49841 whole entry, looked up) above

- inhibition [1]: 71%
- inhibition [2]: 23%
- ΔTm [3]: 3.2 °C
- ΔTm [4]: 8.4 °C
- inhibition [5]: 36%
- IC50 [6]: 11 µM
- ΔTm [7]: 3.2 °C
- ΔTm [8]: 3.8 °C
- IC50 [9]: 2300 nM
SMILES: O=C1NCCc2ccc(cc2)Nc2nccc(n2)Nc2cc1[nH]n2
